# Phagocyt inh – blocks phagocytosis by macrophages; J774A.1 macrophage IgG-bead phagocytosis, imaging; inhibition, % at 5 µM; 0.07% of 110,000 active;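 active means inhibition above the mean of the plate negative controls plus 5 SD, cut at about 13% in these data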;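 further: phagocytic index as fraction of beads internalized from green versus red external bead signal; plate controls were DMSO negative control for no effect and cytochalasin-D positive control for full effect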
# Fibroblast inh – blocks proliferation of human lung fibroblasts. 1.1% of 85,000 active. viability, % at 10 µM. LL 47 human lung fibroblast viability, ATP luminescence; active compounds read low;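 active means viability at or below 50% in the single dose screen; inactive means viability above 50%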;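 further: compound exposure lasted 72 h before the ATP readout; 100% = median luminescence of untreated cell-only wells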
#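 Test system: LL 47 human lung fibroblasts / Quantity: 1,150 cells in each well / Medium: IMEM growth medium with 15% fetal bovine serum / Incubation: 72 h compound exposure at 37 °C after overnight plating / Detection: CellTiter-Glo luminescence measuring cellular ATP / Read-out: % viability versus median cells-only luminescence / Benchmarks: cell-only wells, no compound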
# HUVEC inhibit – inhibitors of human endothelial cell proliferation. HUVEC proliferation, CellTiter-Glo luminescence, 72 h; active compounds read low. viability, % at 10 µM (by protocol). 1.1% of 86,000 active;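 active means viability at or below 30%; inactive means viability above 30%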;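 further: 100% = median luminescence of DMSO-only cell control wells on each plate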
# PTEN del growth – suppresses growth of cells with PTEN deletion; viability, % at 10 µM; HCT116 PTEN-null viability, CellTiter-Glo, 60 h; active compounds read low; AID 827; 1.2% of 140,000 active;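 active means viability at or below a set limit, 4 SD under the median of all tested compounds, cut at about 3.7% in these data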;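 further: PTEN knockout HCT116 line with beta catenin targeted HCT116 as companion control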
# H69AR growth 86K – blocks growth of human H69AR lung tumor cells | H69AR lung tumor viability, ATP luminescence, 72 h; active compounds read low | viability, % at 10 µM | 6% of 85,000 active | AID 598;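 active means viability at or below 40%; inactive means viability above 40%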;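 further: multidrug resistant small cell line overexpressing MRP-1 efflux transporter; 100% = mean luminescence of untreated control wells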
# bCat KO growth – beta-catenin-lacking colon tumor cell growth suppression; 1.5% of 140,000 active; HCT116 beta-catenin knockout viability, CellTiter-Glo, 60 h; active compounds read low; viability, % at 10 µM;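 active means viability at or under a set limit, the compound median less 4 SD, cut at about 6% in these data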;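 further: 0% = Hyamine 1622 control at 20 µM and 100% = untreated cell control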
# Starred values were filed as active, the others as inactive; x = no result shown; + = active, no number. Shown is part of a subset that was picked to be rich in hits.
SMILES,Phagocyt inh,Fibroblast inh,HUVEC inhibit,PTEN del growth,H69AR growth 86K,bCat KO growth
Cc1ccc2nc(/C(C#N)=C\c3cc(C)n(-c4cccc([N+](=O)[O-])c4)c3C)[nH]c2c1,-1.7,92.5,74.6,50.6,58.5,42.0
Cn1c(N)c(C(=O)CCl)c(=O)n(C)c1=O,0.5,76.0,89.2,94.3,3.0*,85.4
Cc1ccc2nc(-c3cccc(NS(C)(=O)=O)c3)cc(-c3ccccc3)c2c1,6.2,x,x,71.6,x,77.4
CCSc1ccccc1C(=O)n1nnc2ccccc21,-1.0,86.4,80.9,98.3,12.0*,94.8
CCCCn1c(=N)n(CCOc2ccc(C)cc2)c2ccccc21,1.8,x,x,1.9*,x,1.9*
CC(=O)c1ccc(N2CCN(C(=O)c3ccco3)CC2)c(F)c1,+,100.1,93.2,100.2,107.1,98.5
COc1ccc2cc(CCNC(=O)c3c(-c4ccccc4Cl)noc3C)c(=O)[nH]c2c1,-0.1,101.9,99.6,97.6,89.7,94.1
CC(=O)Nc1cccc(C(=O)/C=C/c2ccc(Br)cc2)c1,-7.0,x,x,1.3*,x,1.5*
COc1ccc(-c2nnc(SCCc3ccccc3)n2N)cc1,-0.9,45.7*,99.5,109.0,96.0,96.1
COc1ccccc1N1CCN(C(c2cc3ccc(C)cc3[nH]c2=O)c2nnnn2C2CCCC2)CC1 (centres undefined),-0.7,95.9,89.1,8.2,95.4,3.0*
CCCCCOc1ccc(NC(=O)CSc2cccc3cccnc23)cc1,-1.1,x,x,80.5,x,90.1
COc1cc(OC)c(NC(=O)c2ccco2)cc1Cl,-1.4,92.0,105.4,98.7,90.3,98.0
CCN(CC)CCNc1c2c(c(C#N)c3nc4ccccc4n13)CCCC2,-0.4,90.3,90.8,3.6*,33.4*,7.7
Cc1ccsc1/C=N/NC(=O)Cn1cnc2ccccc21,-3.2,x,x,98.1,x,93.0
Cc1cc(C)c(S(=O)(=O)n2cnc3ccccc32)c(C)c1,x,104.5,102.5,102.3,101.8,101.7
COc1cc(C2C(C#N)=C(N)Oc3cc(O)ccc32)cc(OC)c1OC (centres undefined),x,47.2*,53.5,17.4,27.5*,17.8
NC(N)=N/N=C/c1ccccc1,-0.9,96.3,98.6,81.0,99.5,91.1
C/C=C/C(=O)OCC(=O)Nc1nc2ccc(C)cc2s1,-0.1,100.7,94.0,85.0,29.4*,94.3
Cc1ccc(S(=O)(=O)/C(C#N)=C/c2c(N3CCN(C)CC3)nc3c(C)cccn3c2=O)cc1,-3.2,94.6,73.8,95.9,89.6,93.6
Cc1cc(S(=O)(=O)Nc2ccc3ccccc3c2)c(C)s1,0.5,71.5,54.7,22.6,12.5*,13.7
NC(N)=N/N=C/c1ccc(OCc2ccccc2Cl)cc1,x,x,x,0.9*,x,0.9*
CCN1CCc2c(C#N)c(N3CCCCC3)nc(NCc3ccccc3)c2C1,-1.0,89.6,58.3,0.9*,53.1,1.2*
CCC(=O)Nc1c(C#N)c2nc3ccccc3nc2n1C1CCCCC1,3.8,94.3,97.8,65.1,85.0,59.8
CS(=O)(=O)N1CCC(C(=O)Nc2ccc(Oc3ccccc3)cc2)CC1,-0.3,94.0,83.7,94.0,31.9*,93.8
c1ccc(-n2ncc3c(NC4CCCCCC4)ncnc32)cc1,x,81.6,73.0,x,48.0,x
SMILES,Phagocyt inh,Fibroblast inh,HUVEC inhibit,PTEN del growth,H69AR growth 86K,bCat KO growth
CCCn1nnc(NC(=O)c2cccc(OCC(C)C)c2)n1,-1.6,104.5,80.6,103.1,38.3*,97.5
Nc1nnnn1/N=C/c1cccc(Oc2ccccc2)c1,-1.6,93.9,98.0,80.0,93.4,70.8
Cc1ccc(C(O)(c2ccccc2)c2ccccc2C(C)N(C)C)c(C)c1 (centres undefined),-1.8,x,x,1.8*,x,3.5*
Cc1cnc(NC(=O)CCCc2nc3ccccc3s2)s1,-0.2,35.2*,29.6*,9.8,71.3,14.7
CCOC(=O)C1=C(C)OC(N)=C(C#N)C1c1cc(OC)c2c(c1)OCO2 (centres undefined),-0.4,94.3,81.9,105.0,88.2,94.5
COc1ccc(Cl)cc1NC(=O)Nc1cccc([N+](=O)[O-])c1C,3.4,x,x,3.9,x,3.1*
Cc1sc(NC(=O)c2ccc(Cl)s2)c(C(N)=O)c1C,3.5,87.8,60.0,92.1,11.0*,104.0
Cc1ccc(S(=O)(=O)Nc2ccc(-c3csc(-c4ccccc4)n3)cc2)cc1,-9.3,x,x,2.4*,x,2.7*
Cc1nn(-c2ccccc2)c2c1C(c1ccncc1)C(C#N)=C(N)O2 (centres undefined),0.2,x,x,94.3,x,86.1
COc1cc2c(cc1OC)C(c1ccc(-c3ccc(Cl)c(Cl)c3)o1)=NCC2,-0.7,71.1,64.8,2.8*,19.2*,4.1*
CCOc1ccccc1NC(=O)Cn1nnc(-c2ccc(OCC)c(OCC)c2)n1,-2.9,72.8,54.9,2.8*,3.5*,2.0*
O=c1/c(=C\c2cccn2-c2ccccc2)sc2nc3ccccc3n12,1.7,100.2,58.8,101.9,28.5*,93.4
COc1ccc(S(=O)(=O)N2CCCN(S(=O)(=O)c3ccc(OC)c(C)c3)CC2)cc1C,x,94.0,65.6,49.7,32.9*,49.5
CCOC(=O)c1oc2ccccc2c1NC(=O)c1cccc(OC)c1OC,4.7,88.6,62.8,45.1,29.8*,53.6
CC1(C)CC(=O)C2=C(C1)N(c1ccccc1)C(N)=C(C#N)C2c1cccnc1 (centres undefined),x,86.2,92.6,84.9,35.5*,92.5
CCOC(=O)COc1ccc(S(=O)(=O)Nc2ccc3c(c2)OCCO3)cc1,1.0,66.0,40.8,102.9,95.0,96.9
CCCCCn1cnc2c(sc3nc4c(cc32)CSC(C)(C)C4)c1=O,-4.0,x,x,97.5,x,87.5
Cc1cccc(S(=O)(=O)c2c(N)n(/N=C/c3ccco3)c3nc4ccccc4nc23)c1,-0.5,92.4,79.7,70.4,82.0,81.6
O=C(Nc1ccc(CN2CCOCC2)cc1)c1ccc(-c2ccc(Br)cc2)o1,-0.2,75.1,45.0,16.5,19.0*,13.5
Cc1[nH]n2c(=O)c3c(nc2c1-c1ccc(Cl)cc1)CCC3,-1.7,72.6,45.2,16.3,25.9*,14.7
Cc1ccc(-c2cc(NC(=O)CCl)n(-c3ccccc3)n2)cc1,-0.7,3.3*,9.6*,2.0*,0.9*,2.6*
C=CCn1c(SCC(=O)NCc2ccc3c(c2)OCO3)nc2scc(-c3ccc(F)cc3)c2c1=O,-0.2,x,x,73.2,x,62.8
CCOCCCNC(=O)Cn1cc2c(n1)CCCCC2,-0.4,x,x,104.7,x,93.4
Cc1nn(Cc2ccc(Cl)cc2Cl)c(Cl)c1/C=N/NC(=O)CNc1cccc(C(F)(F)F)c1,-9.2,x,x,2.3*,x,1.8*
CCCN(CCC)S(=O)(=O)c1ccc(C(=O)Nc2nnc(-c3cc(OC)cc(OC)c3)o2)cc1,-0.5,51.2,31.1,10.5,16.0*,15.0
CCOc1ccc(OCCCCN2CCCC2)cc1,-0.9,93.1,91.0,84.0,74.3,73.9
Cc1ccc(C(=O)Nc2nc3ccccc3s2)s1,5.1,99.0,85.7,99.2,62.0,93.3
